Sampled rows, rich in hits. Any-hit rate of the full collection: about 4.8%.
UCH37 inh: inhibitors of human deubiquitinating enzyme UCH37; Q9Y5K5; purified proteasome/UCH37, Ub-AMC cleavage fluorescence; inhibition, % (concentration not given with the values); actives 0.33% (n = 330,000); AID 588478;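 active = mean inhibition over replicate wells above about 20%, limit read from the data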;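 note: 0% = compound-free wells with enzyme and 100% = wells lacking proteasome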
Target sequence (Q9Y5K5 whole entry, looked up): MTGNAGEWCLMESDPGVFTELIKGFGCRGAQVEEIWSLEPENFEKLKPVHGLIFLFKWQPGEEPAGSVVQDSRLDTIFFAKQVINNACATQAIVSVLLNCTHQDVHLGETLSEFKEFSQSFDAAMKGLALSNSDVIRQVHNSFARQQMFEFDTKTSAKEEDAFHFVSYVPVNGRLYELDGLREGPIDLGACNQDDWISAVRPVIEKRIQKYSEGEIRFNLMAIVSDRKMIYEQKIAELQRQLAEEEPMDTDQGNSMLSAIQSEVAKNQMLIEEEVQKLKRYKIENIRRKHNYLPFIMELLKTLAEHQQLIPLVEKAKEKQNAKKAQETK
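system = Proteasome-associated human UCH37 deubiquitinase | amount = 0.15 nM proteasome as dispensed | medium = pH 7.4 Tris-HCl (50 mM) with ovalbumin, ATP-MgCl2, DTT | incubation = 30 min preincubation with enzyme, 25 min cleavage at room temperature | detection = AMC fluorescence 355/460 nm | read-out basis = percent inhibition | controls = no-proteasome and no-compound wells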
ATG4B inh: inhibitors of human ATG4B cysteine protease; Q9Y4P1; ATG4B cleavage of LC3-PLA2, NBD-HPC fluorescence, 1 h; inhibition, % at 8.33 µM; actives 0.51% (n = 340,000); in the data active = inhibition above about 40%
Target sequence (Q9Y4P1 whole entry, looked up): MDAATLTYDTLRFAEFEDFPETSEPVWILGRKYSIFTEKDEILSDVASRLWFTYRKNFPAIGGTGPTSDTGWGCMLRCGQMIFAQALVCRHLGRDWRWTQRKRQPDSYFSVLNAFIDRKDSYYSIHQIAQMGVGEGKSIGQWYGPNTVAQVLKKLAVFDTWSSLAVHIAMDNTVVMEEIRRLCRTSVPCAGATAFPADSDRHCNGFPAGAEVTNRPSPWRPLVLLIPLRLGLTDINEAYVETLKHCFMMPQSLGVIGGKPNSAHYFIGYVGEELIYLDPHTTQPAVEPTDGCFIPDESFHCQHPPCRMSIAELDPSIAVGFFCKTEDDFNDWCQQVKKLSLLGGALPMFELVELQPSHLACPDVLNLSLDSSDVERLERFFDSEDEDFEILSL
NALP1 yeast inh: NALP1 inhibition; S. cerevisiae NALP1/ASC/caspase-1 growth, X-gal OD620, 72 h; inhibition, % at 10 µM; actives 0.61% (n = 280,000); in the data active = inhibition mostly above about 24%, no sharp cut-off; inactive = mostly below about 32%
NALP3 yeast inh: inhibitors of NALP3 inflammasome in yeast; Yeast reconstituted NLRP3/ASC/caspase-1, beta-gal luminescence, 24 h; actives 0.39% (n = 330,000); inhibition, % at 10 µM;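 active = inhibition of 50% or more; inactive = inhibition below 50%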;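 note: plate controls were induced DMSO wells for no effect and uninduced yeast grown without galactose for full effect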
Calb FLC: affects C. albicans growth with fluconazole. AID 1979. growth inhibition, % (no concentration beside the values). C. albicans CaCi-2 + fluconazole, Alamar Blue growth, 48 h. actives 0.57% (n = 300,000);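 active = growth inhibition above about 58% in most replicates, limit read from the data, passing the limit was not always enough; inconclusive = exactly half the replicates above a set limit; inactive = most replicates below a set limit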;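 note: all wells also contain fluconazole at 8 µg/ml as a sub-toxic cotreatment; 0% = median of DMSO wells and 100% = median of geldanamycin control wells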
ALR H2O2 inh: human ALR oxidase inhibition via reduced H2O2. P55789. purified ALR, DTT oxidation, H2O2 HRP-luminol luminescence. inhibition, % (concentration not given with the values). actives 3.8% (n = 290,000). AID 485317;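 active = mean replicate inhibition above about 79%, with every replicate also reaching it, limit read from the data; inconclusive = only one of the two criteria met; inactive = mean below limit and not every replicate reaching it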
Active calls of the source: *; ? = inconclusive; nt = no result shown.

SMILES	UCH37 inh	ATG4B inh	NALP1 yeast inh	NALP3 yeast inh	Calb FLC	ALR H2O2 inh
CCCS(=O)(=O)c1nnnn1-c1cccc(OC)c1	7.8	-5.2	nt	nt	82.2*	97.9*
O=C(Cc1cccc2ccccc12)NN=C1CCCc2ccccc21	0.3	nt	nt	nt	nt	nt
COc1ccc(CC(=O)N2CCN(c3ccc(C4=NNC(=O)CC4C)cc3)CC2)cc1 (stereo not given)	-48.2	2.4	11.3	24.7	0.7	87.8*
COc1ccc(C2SCC(=O)N2Cc2ccccc2)cc1 (stereo not given)	-0.6	-3.8	-2.6	0.0	-9.1	81.2*
Oc1[nH]c(=S)sc1C=C1N=c2ccccc2=N1	12.3	4.6	3.8	26.7	-1.5	5.6
CCOc1ccc(C=NNC(=O)Cc2ccccc2)cc1CN1CC2CC(C1)c1cccc(=O)n1C2 (stereo not given)	4.2	nt	nt	nt	nt	nt
CCOC(=O)c1[nH]c(C)c(C(=O)Nc2ccc(C)c(C)c2)c1C	5.2	1.9	11.1	13.5	-1.3	17.2
O=C(Cc1cccc2ccccc12)NN=Cc1ccc(F)cc1	1.8	nt	nt	nt	nt	nt
COc1cc(/C=C2/C(=O)NN(c3ccccc3)C2=O)cc(Br)c1O	17.2	5.3	7.2	20.7	-17.3	98.5*
Cc1ccc2c(c1)c(N=Nc1ccc([N+](=O)[O-])cc1)c(O)n2C	6.3	5.5	33.1*	8.5	-15.2	-4.0
COc1cccc(-c2c(C(=O)NN=Cc3ccsc3)nnn2-c2nonc2N)c1	4.7	nt	nt	nt	nt	nt
Fc1ccccc1COc1ccc(C=NNC(=S)NCc2ccccc2)cc1	6.5	nt	nt	nt	nt	nt
Cc1ccc(Cn2nnc3c(=O)[nH]c(C4CCN(S(=O)(=O)c5ccc(C)cc5)CC4)nc32)cc1	1.0	-8.5	-5.0	11.2	111.2*	-8.6
CCN(CC)C(=O)C(=O)NN=Cc1ccc(F)cc1	2.3	nt	nt	nt	nt	nt
O=C(Nc1cccc(Cl)c1)ON=Cc1ccncc1	5.9	nt	nt	nt	nt	nt
Cc1nn(-c2ccccc2)c(Cl)c1C=NNC(=O)c1ccccc1F	3.9	nt	nt	nt	nt	nt
CCN(CC)C(=O)CSC1=N/C(=C/c2ccco2)C(=O)N1c1ccc(OC)c(Cl)c1	-0.6	4.8	17.8	7.7	-8.8	97.5*
ON=Cc1cc(Br)cc(Br)c1OCc1ccccc1	2.6	nt	nt	nt	nt	nt
C/C(C=NNC(=O)Cn1c(C)nc2ccccc21)=C\c1ccccc1	1.7	nt	nt	nt	nt	nt
CC(=O)OCCNc1cc(Sc2nc3ccccc3[nH]2)c2nonc2c1[N+](=O)[O-]	11.8	0.1	35.3	nt	-0.3	95.8*
Nc1nnc(N2CCCCC2)s1	0.9	0.9	0.2	15.7	0.3	90.5*
COc1cccc(NC(=O)CN(C2=NC3CS(=O)(=O)CC3S2)c2cccc(C)c2)c1 (stereo not given)	4.6	-20.6	18.8	3.5	-2.2	98.4*
CCc1cc(=O)[nH]c(SCc2cccc3ccccc23)n1	3.0	2.4	27.8	8.1	0.1	97.9*
CN(C)c1ccc(C2Nc3cccc4cccc(c34)N2)cc1	-3.5	-4.3	39.3*	13.9	-3.7	-128.9
Nc1cc(C(=O)O)c(N)c2c1C(=O)c1ccccc1C2=O	15.2	-8.1	nt	24.1	-10.0	99.5*
SMILES	UCH37 inh	ATG4B inh	NALP1 yeast inh	NALP3 yeast inh	Calb FLC	ALR H2O2 inh
C#CCNC(=O)C1=C[C@@H](c2ccc(Br)cc2)[C@H](CCCO)[C@@H](OCC)O1	24.2*	0.7	5.0	-0.4	-5.7	nt
CN(C)CCN(C(=O)c1ccc2c(c1)CCCC2)c1nc2c(F)cccc2s1	14.4	5.7	41.8*	15.8	-3.3	-20.3
Cc1csc2nc(CSc3ccc(Cl)cc3)cn12	2.5	-6.7	nt	20.2	-63.0	92.4*
COc1ccc(/C(C)=C2\SC(=S)N(CCC(=O)O)C2=O)cc1	16.0	34.9	-13.2	-4.3	6.8	49.4
Cc1ccc(Nc2c(-c3ccccn3)nc3cccc(C)n23)cc1	-0.9	6.9	-1.1	43.6	?	98.9*
Cc1onc(-c2ccccc2Cl)c1C(=O)c1ccccc1	nt	-0.4	16.3	20.1	11.7	nt
COC1=C/C(=C/c2c(N)n3c(nc2=O)sc2cc(S(C)(=O)=O)ccc23)C=CC1=O	nt	-9.4	-6.7	-35.0	-3.2	99.5*
COc1ccccc1NC(=S)NN=Cc1ccc(O)cc1	2.4	nt	nt	nt	nt	nt
COc1ccccc1OCCC(=O)OCC(=O)NCc1ccc(Cl)cc1	-0.1	-7.8	11.0	-11.4	-3.5	96.9*
COC(=O)NN=Cc1ccccc1Cl	-0.4	nt	nt	nt	nt	nt
O=C(c1cccc(-c2ccc(O)cc2)c1)N1CCOCC1	5.5	-5.0	-3.4	17.5	1.3	99.3*
Cn1cc(C(=O)c2ccc(Cl)cc2Cl)cc1C(=O)NN=C(N)COc1ccc(F)cc1	0.1	nt	nt	nt	nt	nt
CCNC(=O)NC(=O)C(C)OC(=O)c1ccc(-n2nc(SC)sc2=S)cc1 (stereo not given)	6.4	8.9	21.3	14.9	49.7	-21.0
COc1ccccc1N(C)S(=O)(=O)c1ccc(C(=O)Nc2nc(C)c(C(C)=O)s2)cc1	-63.2	-3.3	nt	10.9	nt	nt
Cc1ccc2nc(N3C(=O)C(O)=C(C(=O)c4ccco4)C3c3ccc(O)cc3)sc2c1 (stereo not given)	nt	nt	-17.8	4.0	21.1	nt
O=C(CN1CCN(c2ccc(O)cc2)CC1)Nc1ccc(S(=O)(=O)N2CCCC2)cc1	1.4	-2.9	nt	6.8	nt	88.0*
CCOC(=O)N1CCN(C(=O)CCCCn2c(=S)[nH]c3ccsc3c2=O)CC1	-0.4	-7.5	10.6	7.5	-15.6	96.4*
COc1ccc(-c2cc(C(=O)NN=C(C)c3cccnc3)c3ccccc3n2)c(OC)c1	-22.7	nt	nt	nt	nt	nt
Cn1ncc2c(ON=C(N)c3ccc(C(C)(C)C)cc3)ncnc21	1.9	nt	nt	nt	nt	nt
COc1ccc(C(=O)/C=C/c2ccc3c(c2)OCCO3)cc1	3.1	8.3	-50.8	34.9	?	95.2*
O=C(NN=Cc1cc([N+](=O)[O-])ccc1O)c1cccc(NC(=O)c2cccc(Cl)c2)c1	5.1	nt	nt	nt	nt	nt
CCN1CCCC1CN(Cc1cc2ccc(C)cc2[nH]c1=O)C(=S)Nc1ccccc1OC (stereo not given)	2.6	-3.6	26.8	6.9	-2.7	2.6
Cc1cccc(NC(=S)N/N=C(\c2ccccc2)C(C)C)c1	nt	4.7	-1.5	15.8	101.8*	-27.7
Cc1ccc(-c2ccccc2NC(=O)CS(=O)CC(=O)Nc2ccc(C)c(Cl)c2)o1 (stereo not given)	nt	-13.9	19.5	25.3	0.1	99.0*
COc1cccc(C=NNc2c(Cl)cncc2Cl)c1O	6.6	nt	nt	nt	nt	nt
SMILES	UCH37 inh	ATG4B inh	NALP1 yeast inh	NALP3 yeast inh	Calb FLC	ALR H2O2 inh
O=C(O)c1ccc(COc2c(F)c(F)c(F)c(F)c2F)o1	3.2	-1.8	-6.2	-0.1	8.3	96.0*
O=C(CC(=O)NN=Cc1ccc(F)cc1)NN=Cc1ccc(F)cc1	3.8	nt	nt	nt	nt	nt
CCOc1ccc(C2C(C#N)=C(N)Oc3cc(O)ccc32)cc1OCC (stereo not given)	2.1	-7.4	10.4	11.2	10.8	-2.8
CCN1CCCc2cc(CN(CCN3CCOCC3)C(=S)Nc3ccc(C)cc3)ccc21	-0.4	26.7	-6.9	14.8	-9.6	99.0*
O=C(NN=Cc1cccc([N+](=O)[O-])c1)c1ccc2c(c1)OCCO2	3.6	nt	nt	nt	nt	nt
CC(=O)OCCCNc1cc(Sc2nc3ccccc3s2)c2nonc2c1[N+](=O)[O-]	nt	-3.8	41.6	26.3	15.5	-26.0

Screens: PubChem BioAssay, several laboratories
